Data from ChEMBL document CHEMBL4813970, “Design, synthesis and evaluation of novel dimethylamino chalcone-O-alkylamines derivatives as potential multifunctional agents against Alzheimer's disease” (Eur J Med Chem, 2021).
Activity calls are given as the source filed them. The rule behind the calls is not given here.

What was measured:
[1] = biological target: T1, Amyloid-beta precursor protein (Homo sapiens, UniProt P05067); experiment: Disaggregation of self-induced amyloid beta (1 to 42) (unknown origin) at 25 uM measured by Thioflavin T based fluorometric assay relative to control
[2] = biological target: T1, Amyloid-beta precursor protein; experiment: Inhibition of self-induced amyloid beta (1 to 42) (unknown origin) aggregation by T-fluorescence assay relative to control; conditions: read-out: IC50
Summary of the method: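 IC50 by ThT fluorescence (excitation 446 nm, emission 490 nm). Computed only where inhibition of self-induced Aβ1-42 aggregation at 25 μM exceeded 90%. Triplicate; mean of three independent experiments.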

[3] = biological target: T1, Amyloid-beta precursor protein; experiment: Inhibition of self-induced amyloid beta (1 to 42) (unknown origin) assessed as reduction in fibril formation incubated for 24 hrs by transmission electron microscopy
Summary of the method: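 Aβ1-42 at 25 μM incubated 24 h with or without compound at 25 μM. Samples imaged by transmission electron microscopy.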

[4] = Antioxidant activity of compound assessed as trolox equivalent antioxidant capacity by ORAC-FL assay; assay type: functional
Butyrylcholinesterase = Butyrylcholinesterase (Rattus norvegicus, UniProt Q9JKC1); experiment: Inhibition of rat serum BuChE by Ellman's method
Acetylcholinesterase [5] = biological target: T2, Acetylcholinesterase (Electrophorus electricus, UniProt O42275); experiment: Inhibition of electric eel AChE using acetylthiocholine iodide as substrate by Ellman's method
[6] = biological target: Acetylcholinesterase (Electrophorus electricus) (UniProt O42275); experiment: Mixed type inhibition of electric eel AChE assessed as decrease in Vmax by reciprocal Lineweaver-Burk plot analysis; conditions: dose 0.5-2 µM
[7] = biological target: Acetylcholinesterase (Electrophorus electricus) (UniProt O42275); experiment: Mixed type inhibition of electric eel AChE assessed as increase in Km by reciprocal Lineweaver-Burk plot analysis; conditions: dose 0.5-2 µM
Acetylcholinesterase [8] = biological target: T2, Acetylcholinesterase; experiment: Mixed type inhibition of electric eel AChE by reciprocal Lineweaver-Burk plot analysis
[9] = Metal chelating activity assessed as compound-Cu2+ complex formation by measuring maximum absorption wavelength shifted from 444 nm to 460 nm by UV-Visible spectrophotometry
Summary of the method: (§1)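 UV-vis spectra recorded from 200 to 600 nm on a multimode reader. Metals tested as CuCl2, FeSO4, ZnCl2 and AlCl3.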

[10] = Metal chelating activity assessed as compound Fe2+ complex formation by UV-Visible spectrophotometry; summary of the method: as §1
[11] = Metal chelating activity assessed as compound Zn2+ complex formation by UV-Visible spectrophotometry; summary of the method: as §1
[12] = biological target: T1, Amyloid-beta precursor protein; experiment: Inhibition of Cu2+ induced amyloid beta (1 to 42 residues) (unknown origin) aggregation at 25 uM by thioflavin-T fluorescence method relative to control
[13] = biological target: T1, Amyloid-beta precursor protein; experiment: Disaggregation of Cu2+ induced amyloid beta (1 to 42 residues) (unknown origin) aggregation at 25 uM by thioflavin-T fluorescence method relative to control
[14] = biological target: T3, Amine oxidase [flavin-containing] B (Homo sapiens, UniProt P27338); experiment: Inhibition of human recombinant MAO-B by multimode plate reader assay
T3 sequence (P27338 whole entry): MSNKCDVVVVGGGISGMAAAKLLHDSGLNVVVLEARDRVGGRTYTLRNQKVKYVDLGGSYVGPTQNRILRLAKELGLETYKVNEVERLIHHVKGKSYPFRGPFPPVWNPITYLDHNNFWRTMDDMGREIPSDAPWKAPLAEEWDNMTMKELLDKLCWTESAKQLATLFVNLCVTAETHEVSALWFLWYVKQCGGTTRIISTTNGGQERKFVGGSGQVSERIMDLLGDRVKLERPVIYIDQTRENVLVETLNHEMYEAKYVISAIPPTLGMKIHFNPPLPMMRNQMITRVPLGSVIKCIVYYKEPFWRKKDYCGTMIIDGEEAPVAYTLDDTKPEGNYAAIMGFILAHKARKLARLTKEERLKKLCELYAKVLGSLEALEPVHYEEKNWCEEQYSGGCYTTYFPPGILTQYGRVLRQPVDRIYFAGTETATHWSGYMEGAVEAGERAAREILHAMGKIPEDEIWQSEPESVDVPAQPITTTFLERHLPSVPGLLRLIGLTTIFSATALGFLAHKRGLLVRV

Homo sapiens = species on record: Homo sapiens; experiment: Selectivity index, ratio of IC50 for recombinant human MAO-A to IC50 for recombinant human MAO-B
Summary of the method: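 Selectivity index taken as IC50(hMAO-A)/IC50(hMAO-B). IC50 values are mean ± SEM from three experiments.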

PC-12 [15] = experiment: Cytotoxicity against rat PC12 cells assessed as cell viability by MTT assay relative to control; assay type: functional
PC-12 [16] = experiment: Neuroprotective activity against H2O2-induced cytotoxicity in rat PC12 cells assessed as increase in cell viability by MTT assay; assay type: functional, cell-based
Summary of the method: (§2)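 PC12 cells exposed to 100 μM H2O2, with or without compound. Viability read by MTT reduction relative to control. Trolox 100 μM is the reference.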

PC-12 [17] = experiment: Neuroprotective activity against H2O2-induced cytotoxicity in rat PC12 cells assessed as increase in cell viability at 1 uM by MTT assay; assay type: functional; summary of the method: as §2
PC-12 [18] = experiment: Neuroprotective activity against H2O2-induced cytotoxicity in rat PC12 cells assessed as increase in cell viability by LDH assay; assay type: functional, cell-based
Summary of the method: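 PC12 cells exposed to H2O2, with or without compound. Membrane damage read as LDH release into the supernatant. Trolox is the reference.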

[19] = Permeability of the compound by PAMPA; assay type: ADME; conditions: read-out: permeability
Summary of the method: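 PAMPA-BBB. Assay validated against 11 commercial drugs with reported permeability values.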

[20] = Acute toxicity in KM mouse assessed as abnormal behavior upto 1000 mg/kg, po administered as single dose measured for 14 days; assay type: organism-based; conditions: in vivo, 336 h, time 14 day
Summary of the method: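 Kunming mice, n = 10 per group, fasted overnight with free access to water, given one oral dose of 67.5, 125, 250, 500 or 1000 mg/kg. Housed on a 12 h light/dark cycle at 20–22 °C, 40–70% relative humidity. Abnormal behaviour and mortality observed continuously for the first 4 h, intermittently over the next 24 h, then occasionally to 14 days.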

[21] = Acute toxicity in KM mouse assessed as mortality upto 1000 mg/kg,po administered as single dose measured for 14 days; assay type: organism-based; conditions: in vivo, 336 h, time 14 day

T1 sequence (P05067 whole entry): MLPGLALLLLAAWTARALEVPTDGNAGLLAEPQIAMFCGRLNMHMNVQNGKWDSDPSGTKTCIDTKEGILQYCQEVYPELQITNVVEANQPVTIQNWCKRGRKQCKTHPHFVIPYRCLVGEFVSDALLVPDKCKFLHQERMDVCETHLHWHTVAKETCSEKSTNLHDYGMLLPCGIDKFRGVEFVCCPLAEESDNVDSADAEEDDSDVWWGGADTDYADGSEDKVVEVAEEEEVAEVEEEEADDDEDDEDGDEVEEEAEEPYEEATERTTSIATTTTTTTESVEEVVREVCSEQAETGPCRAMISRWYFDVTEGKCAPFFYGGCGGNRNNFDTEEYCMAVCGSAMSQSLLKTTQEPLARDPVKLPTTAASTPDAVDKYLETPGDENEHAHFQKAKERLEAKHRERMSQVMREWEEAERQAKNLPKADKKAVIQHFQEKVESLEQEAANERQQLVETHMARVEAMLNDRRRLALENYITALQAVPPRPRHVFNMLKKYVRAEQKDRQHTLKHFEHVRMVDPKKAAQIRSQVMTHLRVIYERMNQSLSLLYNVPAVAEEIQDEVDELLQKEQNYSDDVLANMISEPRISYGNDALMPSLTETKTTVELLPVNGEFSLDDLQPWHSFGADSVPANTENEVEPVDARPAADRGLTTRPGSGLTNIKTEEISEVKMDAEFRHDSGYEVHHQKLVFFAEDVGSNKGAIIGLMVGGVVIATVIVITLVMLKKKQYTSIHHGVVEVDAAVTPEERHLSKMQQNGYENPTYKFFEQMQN
T2 sequence (O42275 whole entry): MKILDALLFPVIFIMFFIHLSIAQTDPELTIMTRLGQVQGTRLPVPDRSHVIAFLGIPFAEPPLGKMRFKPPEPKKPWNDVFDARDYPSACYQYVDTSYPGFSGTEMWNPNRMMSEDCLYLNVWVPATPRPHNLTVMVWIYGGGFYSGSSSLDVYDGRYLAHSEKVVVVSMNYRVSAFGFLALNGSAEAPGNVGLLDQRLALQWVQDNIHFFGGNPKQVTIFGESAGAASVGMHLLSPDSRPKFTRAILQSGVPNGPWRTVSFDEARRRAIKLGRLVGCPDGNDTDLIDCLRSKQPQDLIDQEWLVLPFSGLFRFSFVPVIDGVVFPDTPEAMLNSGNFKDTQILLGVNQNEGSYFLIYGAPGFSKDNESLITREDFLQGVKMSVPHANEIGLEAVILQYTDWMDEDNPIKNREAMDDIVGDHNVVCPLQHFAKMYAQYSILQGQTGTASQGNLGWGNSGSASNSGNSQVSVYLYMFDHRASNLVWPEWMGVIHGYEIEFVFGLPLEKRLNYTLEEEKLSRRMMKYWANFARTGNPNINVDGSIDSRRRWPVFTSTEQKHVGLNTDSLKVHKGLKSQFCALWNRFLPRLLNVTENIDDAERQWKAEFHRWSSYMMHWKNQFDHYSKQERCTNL
Acetylcholinesterase (Electrophorus electricus), sequence (O42275 24-633 limits assumed): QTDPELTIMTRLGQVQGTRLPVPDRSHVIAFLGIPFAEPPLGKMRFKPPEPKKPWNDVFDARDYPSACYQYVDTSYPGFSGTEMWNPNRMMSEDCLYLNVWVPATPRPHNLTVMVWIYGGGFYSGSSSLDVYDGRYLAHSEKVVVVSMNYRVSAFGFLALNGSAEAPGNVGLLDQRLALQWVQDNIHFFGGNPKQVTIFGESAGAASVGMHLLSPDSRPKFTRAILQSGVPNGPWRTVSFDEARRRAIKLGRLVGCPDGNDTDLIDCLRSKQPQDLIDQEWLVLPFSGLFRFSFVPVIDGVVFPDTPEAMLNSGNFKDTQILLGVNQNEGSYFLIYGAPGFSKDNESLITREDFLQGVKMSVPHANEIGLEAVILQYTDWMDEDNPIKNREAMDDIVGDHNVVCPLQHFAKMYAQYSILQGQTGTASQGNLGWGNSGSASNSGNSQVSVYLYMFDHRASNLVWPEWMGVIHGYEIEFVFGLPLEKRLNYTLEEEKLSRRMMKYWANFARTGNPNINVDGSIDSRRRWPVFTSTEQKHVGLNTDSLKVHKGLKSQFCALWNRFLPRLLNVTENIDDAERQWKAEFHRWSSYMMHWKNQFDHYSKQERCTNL
Butyrylcholinesterase, sequence (Q9JKC1 whole entry): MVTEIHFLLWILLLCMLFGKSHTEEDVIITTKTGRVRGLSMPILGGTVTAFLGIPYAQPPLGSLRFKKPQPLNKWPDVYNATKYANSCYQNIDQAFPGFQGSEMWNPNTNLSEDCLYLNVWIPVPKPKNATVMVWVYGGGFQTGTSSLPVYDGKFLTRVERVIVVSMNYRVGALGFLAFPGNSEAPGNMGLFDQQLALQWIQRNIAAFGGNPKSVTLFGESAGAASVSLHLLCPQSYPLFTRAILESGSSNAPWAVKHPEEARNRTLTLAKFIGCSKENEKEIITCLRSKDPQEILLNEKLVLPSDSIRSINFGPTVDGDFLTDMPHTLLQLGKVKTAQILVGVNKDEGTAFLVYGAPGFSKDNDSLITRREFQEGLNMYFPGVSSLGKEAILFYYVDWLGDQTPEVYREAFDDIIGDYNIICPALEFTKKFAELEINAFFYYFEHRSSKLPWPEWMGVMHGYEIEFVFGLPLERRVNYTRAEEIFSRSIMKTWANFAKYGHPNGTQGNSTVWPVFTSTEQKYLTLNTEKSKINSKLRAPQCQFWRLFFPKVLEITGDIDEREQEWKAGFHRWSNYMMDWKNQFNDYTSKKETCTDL

For `CCN(CCCCOc1ccc(C(=O)/C=C/c2ccc(N(C)C)cc2)c(O)c1)Cc1ccccc1N(C)C`, the Activity [1] was 95.1%, the IC50 [2] was 880 nM and the Activity [3] was “inactive”. For the same compound, the Activity [4] was 2.1, the IC50 (Butyrylcholinesterase) was 236000 nM and the IC50 (Acetylcholinesterase [5]) was 690 nM. For the same compound, the inhibition [6] was “Active”, the inhibition [7] was “Active” and the Ki (Acetylcholinesterase [8]) was 500 nM. For the same compound, the Activity [9] was “Active”, the Activity [10] was “inactive” and the Activity [11] was “inactive”. The inhibition [12] was 95.3%, the Activity [13] was 88.1% and the IC50 [14] was 1000 nM. The Selectivity Index (Homo sapiens) was 18.4, the Activity (PC-12 [15]) was >50 µM and the Activity (PC-12 [16]) was “Dose-Dependent Effect”. For the same compound, the Activity (PC-12 [17]) was 70.9%, the Activity (PC-12 [18]) was “Active” and the Papp [19] was 13.4 ×10⁻⁶ cm/s. The Activity [20] was “Non-Toxic” and the Activity [21] was “Non-Toxic”.
